Measured values published in ChEMBL document CHEMBL2093137, “WHO-TDR NTD Screening”.
In brackets after ≈: the same amount, converted by molar mass.

Legend:
Schistosoma mansoni = experiment: WHO-TDR: Schistosomiasis; format: functional; parameters: concentration or dose not given beside the values
How it was run: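 Whole-organism screen of a 10,000-compound diverse library from Life Chemicals, filtered for drug-likeness and reactive groups, against larval and/or adult worms of Schistosoma mansoni Puerto Rican strain. The assay followed previously published standard procedures, with a reference drug as positive control. Activity is reported as percent inhibition and as IC50.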

Plasmodium falciparum K1 = experiment: WHO-TDR: Malaria; format: functional, organism-based, Homo sapiens; conditions: Erythrocyte
How it was run: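 Following previously published standard procedures, with a reference drug serving as positive control, compounds were tested on the Plasmodium falciparum K1 strain inside human red blood cells. The 10,000-compound diverse set came from Life Chemicals after filtering for drug-likeness and reactive groups. Potency against the parasite appears as IC50.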

Onchocerca ochengi = experiment: WHO-TDR: Onchocerciasis; format: functional; parameters: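 at 12.5 µM on microfilariae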
How it was run: (§1)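 Whole-organism screen of a 10,000-compound diverse library from Life Chemicals, filtered for drug-likeness and reactive groups, against microfilariae of Onchocerca ochengi or Onchocerca lienalis, used as animal-pathogen stand-ins for the human parasite. The assay followed previously published standard procedures, with reference drugs as positive controls. Activity is reported as percent inhibition and as IC50.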

Leishmania infantum = experiment: WHO-TDR: Leishmaniasis; format: functional, organism-based, Mus musculus; conditions: Macrophage
How it was run: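 Following previously published standard procedures, a whole-organism screen was run on Leishmania infantum MHOM/MA(BE)/67 amastigotes within murine peritoneal macrophages, with a reference drug as positive control. The 10,000 compounds tested formed a diverse Life Chemicals library filtered for drug-likeness and reactive groups. Potency against the parasite is reported as IC50.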

[1] = WHO-TDR: Cytotoxicity; format: toxicity, cell-based; conditions: human, MRC5 cells
[2] = system: Trypanosoma brucei brucei; experiment: WHO-TDR: Human African Trypanosomiasis (HAT); format: functional, organism-based; conditions: Squib-427
How it was run: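 Bloodstream forms of the Trypanosoma brucei Squib 427 strain were tested in a whole-organism screen with a diverse library from Life Chemicals of 10,000 compounds. Before screening, the library was filtered for drug-likeness and for reactive groups. The assay used previously published standard procedures and included reference drugs as positive controls. Potency against the parasite is expressed as IC50.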

Trypanosoma cruzi = experiment: WHO-TDR: Chagas disease; format: functional, organism-based, Homo sapiens; conditions: MRC5
How it was run: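 Each IC50 reflects antiparasitic potency against intracellular amastigotes of Trypanosoma cruzi Tulahuen CL2 beta-galactosidase strain. These were cultured in MRC-5SV2 human lung fibroblasts and exposed to a 10,000-compound diverse Life Chemicals library screened according to published standard procedures with a reference drug as positive control.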

Brugia malayi = experiment: WHO-TDR: Lymphatic Filariasis; format: functional; parameters: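 tested at 10 µM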
How it was run: as §1, with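 “Brugia malayi microfilariae.” for “microfilariae of Onchocerca ochengi or Onchocerca lienalis, used as animal-pathogen stand-ins for the human parasite.”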

| SMILES | IC50 (Plasmodium falciparum K1) [µg/mL] | IC50 (Leishmania infantum) [µg/mL] | IC50 [2] [µg/mL] | % Inhibition (Schistosoma mansoni) [%] | % Inhibition (Onchocerca ochengi) [%] | IC50 [1] [µg/mL] | IC50 (Trypanosoma cruzi) [µg/mL] | % Inhibition (Brugia malayi) [%] |
| --- | --- | --- | --- | --- | --- | --- | --- | --- |
| Cc1ccc(-n2ccnc2N2CCN(C(=O)c3ccc4ccccc4c3)CC2)cc1 | 4.25 (≈ 10.7 µM) | 2.56 (≈ 6.45 µM) | 4.21 (≈ 10.6 µM) | 8.3 | 100 | 2.65 (≈ 6.67 µM) | 2.67 (≈ 6.73 µM) | 0 |
| Cc1ccc(-n2ccnc2N2CCN(C(=O)/C=C\c3ccccc3)CC2)cc1 | 6.82 (≈ 18.3 µM) | > 12.3 | 4.07 (≈ 10.9 µM) | 25 | 100 | > 12.3 | 3.88 (≈ 10.4 µM) | 0 |
| COc1cc(OC)cc(C(=O)N2CCN(c3nccn3-c3cccc(Cl)c3)CC2)c1 | 6.13 (≈ 14.4 µM) | 4.5 (≈ 10.5 µM) | 4.5 (≈ 10.5 µM) | 0 | 100 | > 13.9 | 4.18 (≈ 9.78 µM) | 0 |
| O=C(c1ccc(F)c(F)c1)N1CCN(c2nccn2-c2cccc(Cl)c2)CC1 | > 13.2 | 4.27 (≈ 10.6 µM) | 3.83 (≈ 9.51 µM) | 0 | 100 | > 13.2 | 11.4 (≈ 28.2 µM) | 0 |
| COc1cccc(OCC(=O)N2CCN(c3nccn3-c3cccc(Cl)c3)CC2)c1 | 12.2 (≈ 28.5 µM) | 0.45 (≈ 1.05 µM) | 4.61 (≈ 10.8 µM) | 0 | 0 | > 13.9 | 9.15 (≈ 21.4 µM) | 0 |
| COc1ccc(CC(=O)N2CCN(c3nccn3-c3cccc(Cl)c3)CC2)cc1OC | > 14.3 | 0.464 (≈ 1.05 µM) | > 14.3 | 16.7 | 0 | > 14.3 | > 14.3 | 0 |
| O=C(Cc1cccs1)N1CCN(c2nccn2-c2cccc(Cl)c2)CC1 | 12 (≈ 31.1 µM) | 0.411 (≈ 1.06 µM) | 4.77 (≈ 12.3 µM) | 0 | 50 | > 12.7 | 7.14 (≈ 18.5 µM) | 0 |
| O=C(Nc1ccc2c(c1)N(C(=O)c1cccs1)CC2)c1cc2ccccc2oc1=O | > 12.5 | 0.404 (≈ 0.97 µM) | > 12.5 | 16.7 | 0 | > 12.5 | > 12.5 | 0 |
| CC(C)(C)C(=O)N1CCc2ccc(NC(=O)Cc3cccs3)cc21 | > 10.3 | 0.333 (≈ 0.972 µM) | > 10.3 | 0 | 50 | > 10.3 | 4.11 (≈ 12 µM) | 0 |
| COc1cc(C(=O)Nc2ccc3c(c2)N(C(=O)c2ccco2)CC3)cc(OC)c1OC | 11.5 (≈ 27.1 µM) | > 12.7 | > 12.7 | 16.7 | 100 | 2.08 (≈ 4.91 µM) | > 12.7 | 0 |
| O=C(Nc1ccc2c(c1)N(C(=O)C1CCCO1)CC2)c1ccco1 (stereo not drawn) | > 9.79 | 0.317 (≈ 0.971 µM) | > 9.79 | 0 | 0 | > 9.79 | > 9.79 | 0 |
| CC(=O)N1CCc2ccc(NC(=O)c3ccc(F)c(F)c3)cc21 | > 9.49 | 0.307 (≈ 0.971 µM) | > 9.49 | 8.3 | 75 | > 9.49 | 2.93 (≈ 9.25 µM) | 0 |
| CC(=O)N1CCc2ccc(NC(=O)c3ccc(C(C)(C)C)cc3)cc21 | > 10.1 | > 10.1 | > 10.1 | 16.7 | 0 | > 10.1 | 0.3 (≈ 0.892 µM) | 0 |
| CCn1nc(C)cc1C(=O)N1CCN(c2nc3c(C)ccc(C)c3s2)CC1 | > 11.5 | > 11.5 | > 11.5 | 16.7 | 100 | > 11.5 | > 11.5 | 0 |
| COc1ccc(Cl)cc1NC(=O)CSc1ccc(NC(=O)C2CC2)nn1 | > 11.8 | > 11.8 | > 11.8 | 33.3 | 100 | > 11.8 | > 11.8 | 0 |
| CCn1ccc(C(=O)Nc2ccc3nc(SC)sc3c2)n1 | 0.955 (≈ 3 µM) | > 9.55 | > 9.55 | 0 | 100 | > 9.55 | > 9.55 | 0 |
| CCn1ccc(C(=O)Nc2nc(C(C)(C)C)cs2)n1 | > 8.35 | > 8.35 | > 8.35 | 16.7 | 100 | > 8.35 | > 8.35 | 0 |

Further lines, with some results ahead:

| IC50 (Plasmodium falciparum K1) [µg/mL] | IC50 (Leishmania infantum) [µg/mL] | IC50 [2] [µg/mL] | SMILES | % Inhibition (Schistosoma mansoni) [%] | % Inhibition (Onchocerca ochengi) [%] | IC50 [1] [µg/mL] | IC50 (Trypanosoma cruzi) [µg/mL] | % Inhibition (Brugia malayi) [%] |
| --- | --- | --- | --- | --- | --- | --- | --- | --- |
| > 11.4 | 0.37 (≈ 1.07 µM) | > 11.4 | CCn1ccnc1N1CCN(C(=O)c2cccc(OC)c2OC)CC1 | 8.3 | 0 | > 11.4 | > 11.4 | 0 |
| > 12.5 | > 12.5 | > 12.5 | COc1ccccc1C(=O)N1CCN(c2nccn2-c2ccccc2F)CC1 | 25 | 100 | > 12.5 | > 12.5 | 0 |
| > 11 | 0.357 (≈ 0.972 µM) | > 11 | Cn1ccnc1N1CCN(CC(=O)Nc2ccccc2C(F)(F)F)CC1 | 0 | 0 | > 11 | > 11 | 0 |
| > 11.5 | 0.372 (≈ 0.97 µM) | 5.13 (≈ 13.4 µM) | Cn1ccnc1N1CCN(CC(=O)Nc2ccc(OC(F)(F)F)cc2)CC1 | 0 | 50 | > 11.5 | > 11.5 | 0 |
| > 11.8 | 0.381 (≈ 1.19 µM) | > 11.8 | CCn1ccnc1N1CCN(CC(=O)NC2CCCCC2)CC1 | 0 | 0 | > 11.8 | > 11.8 | 0 |
| > 12.4 | 0.402 (≈ 1.18 µM) | > 12.4 | CCn1ccnc1N1CCN(CC(=O)NCc2ccc(C)cc2)CC1 | 0 | 0 | > 12.4 | > 12.4 | 0 |
| 6.19 (≈ 15.7 µM) | > 11.8 | 5.48 (≈ 13.9 µM) | Cc1ccc(NC(=O)CN2CCN(c3nccn3-c3ccccc3F)CC2)cc1 | 0 | 100 | > 11.8 | 11.2 (≈ 28.6 µM) | 0 |
| 7.54 (≈ 17.9 µM) | 0.481 (≈ 1.14 µM) | 4.69 (≈ 11.1 µM) | O=C(CN1CCN(c2nccn2-c2cccc(Cl)c2)CC1)N1CCc2ccccc21 | 0 | 75 | 14.2 (≈ 33.6 µM) | 5.05 (≈ 12 µM) | 0 |
| 12.6 (≈ 29.2 µM) | 4.9 (≈ 11.4 µM) | 4.79 (≈ 11.1 µM) | O=C(CN1CCN(c2nccn2-c2cccc(Cl)c2)CC1)Nc1ccc(F)cc1F | 0 | 100 | > 15.1 | 4.67 (≈ 10.8 µM) | 0 |
